{
  "source": "ChEMBL document CHEMBL4765349",
  "about": "“Design, synthesis and biological evaluation of novel N-sulfonylamidine-based derivatives as c-Met inhibitors via Cu-catalyzed three-component reaction” (Eur J Med Chem, 2020)",
  "key": {"A549": {"test_system": "A549", "assay": "Induction of apoptosis in human A549 cells assessed as early apoptosis at 1 uM measured after 12 hrs by Annexin V-FITC/ Propidium iodide stain based flow cytometry assay relative to control", "type": "functional", "summary_of_the_method": "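Cells double-stained with FITC-annexin V and propidium iodide, then flow cytometry gave the percentages of early and late apoptotic cells.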"}, "[1]": {"assay": "Toxicity in Balb/c mouse assessed as anaphylactic response at 100 to 200 mg/kg, ip measured after 15 days", "type": "organism-based", "conditions": "in vivo, 360 h, dose 100-200 mg/kg, time 15 day", "summary_of_the_method": "(§1)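 Acute toxicity in 8-week-old male BALB/c mice, randomized into groups of n = 10. Single intraperitoneal dose on day 0 of vehicle or 100, 200, 300 or 400 mg/kg, plus an untreated control group. Mice watched for 15 days for deaths, abnormalities, anaphylactic or allergic reactions and body weight loss.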"}, "[2]": {"assay": "Toxicity in Balb/c mouse assessed as allergic reaction at 100 to 200 mg/kg, ip measured after 15 days", "type": "organism-based", "conditions": "in vivo, 360 h, dose 100-200 mg/kg, time 15 day", "summary_of_the_method": "as §1"}, "[3]": {"assay": "Toxicity in Balb/c mouse assessed as body weight at 100 to 200 mg/kg, ip measured after 15 days", "type": "organism-based", "conditions": "in vivo, 360 h, dose 100-200 mg/kg, time 15 day", "summary_of_the_method": "as §1"}, "[4]": {"assay": "Selectivity index, ratio of IC50 for human HUVEC cells assessed as inhibition of cell proliferation to IC50 of HT-29 cells assessed as inhibition of cell proliferation", "type": "toxicity", "conditions": "HUVEC cells versus HT-29 cells, read-out: Selectivity Index"}, "[5]": {"assay": "AUC (0 to infinity) in Balb/c mouse at 2 mg/kg, iv measured after 24 hrs by LC/MS/MS analysis", "type": "ADME, organism-based", "design": "route intravenous, time 24 hrs, dose 2 mg/kg", "conditions": "in vivo", "summary_of_the_method": "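BALB/c mice dosed once orally at 8 mg/kg or intravenously at 2 mg/kg. Plasma concentration followed over time, and Cmax, Tmax, AUC0-∞, elimination half-life, clearance and oral bioavailability were derived from it.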"}, "[6]": {"molecular_target": "Mast/stem cell growth factor receptor Kit (Homo sapiens, UniProt P10721)", "sequence (P10721 whole entry)": "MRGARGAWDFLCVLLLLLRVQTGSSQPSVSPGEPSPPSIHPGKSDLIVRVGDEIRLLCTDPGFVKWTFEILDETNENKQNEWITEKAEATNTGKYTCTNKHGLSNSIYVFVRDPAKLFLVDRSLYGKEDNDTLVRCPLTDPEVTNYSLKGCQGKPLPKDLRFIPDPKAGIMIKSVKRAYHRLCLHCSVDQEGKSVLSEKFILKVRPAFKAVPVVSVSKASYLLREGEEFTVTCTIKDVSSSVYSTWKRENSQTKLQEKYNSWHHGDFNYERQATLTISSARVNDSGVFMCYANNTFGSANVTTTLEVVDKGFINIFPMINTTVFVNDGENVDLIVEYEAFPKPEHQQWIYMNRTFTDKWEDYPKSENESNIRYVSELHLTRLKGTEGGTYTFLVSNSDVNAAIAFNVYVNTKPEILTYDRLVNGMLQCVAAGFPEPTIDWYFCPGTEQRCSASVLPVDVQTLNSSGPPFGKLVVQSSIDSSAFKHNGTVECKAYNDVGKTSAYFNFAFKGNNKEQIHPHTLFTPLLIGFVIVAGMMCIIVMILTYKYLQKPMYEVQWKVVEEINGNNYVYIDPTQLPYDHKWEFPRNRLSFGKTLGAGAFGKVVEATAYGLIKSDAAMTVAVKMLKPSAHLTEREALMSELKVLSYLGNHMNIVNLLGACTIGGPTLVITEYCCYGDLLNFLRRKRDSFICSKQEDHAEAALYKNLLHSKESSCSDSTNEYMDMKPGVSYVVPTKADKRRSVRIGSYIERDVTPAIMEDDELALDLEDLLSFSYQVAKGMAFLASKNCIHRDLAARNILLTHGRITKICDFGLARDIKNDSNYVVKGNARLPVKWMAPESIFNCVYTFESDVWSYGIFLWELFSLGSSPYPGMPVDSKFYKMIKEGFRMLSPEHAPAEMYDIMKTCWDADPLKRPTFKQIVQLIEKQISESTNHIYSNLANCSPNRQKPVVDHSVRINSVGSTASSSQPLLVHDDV", "assay": "Inhibition of c-Kit (unknown origin) using poly (Glu, Tyr)4:1 as substrate in presence of ATP measured after 30 mins by HTRF assay", "summary_of_the_method": "(§2)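 Kinase inhibition measured by homogeneous time-resolved fluorescence (HTRF) across a panel of Ron, ALK and other tyrosine kinases, with IC50 as the read-out.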"}, "[7]": {"molecular_target": "Epidermal growth factor receptor (Homo sapiens, UniProt P00533)", "sequence (P00533 whole entry)": "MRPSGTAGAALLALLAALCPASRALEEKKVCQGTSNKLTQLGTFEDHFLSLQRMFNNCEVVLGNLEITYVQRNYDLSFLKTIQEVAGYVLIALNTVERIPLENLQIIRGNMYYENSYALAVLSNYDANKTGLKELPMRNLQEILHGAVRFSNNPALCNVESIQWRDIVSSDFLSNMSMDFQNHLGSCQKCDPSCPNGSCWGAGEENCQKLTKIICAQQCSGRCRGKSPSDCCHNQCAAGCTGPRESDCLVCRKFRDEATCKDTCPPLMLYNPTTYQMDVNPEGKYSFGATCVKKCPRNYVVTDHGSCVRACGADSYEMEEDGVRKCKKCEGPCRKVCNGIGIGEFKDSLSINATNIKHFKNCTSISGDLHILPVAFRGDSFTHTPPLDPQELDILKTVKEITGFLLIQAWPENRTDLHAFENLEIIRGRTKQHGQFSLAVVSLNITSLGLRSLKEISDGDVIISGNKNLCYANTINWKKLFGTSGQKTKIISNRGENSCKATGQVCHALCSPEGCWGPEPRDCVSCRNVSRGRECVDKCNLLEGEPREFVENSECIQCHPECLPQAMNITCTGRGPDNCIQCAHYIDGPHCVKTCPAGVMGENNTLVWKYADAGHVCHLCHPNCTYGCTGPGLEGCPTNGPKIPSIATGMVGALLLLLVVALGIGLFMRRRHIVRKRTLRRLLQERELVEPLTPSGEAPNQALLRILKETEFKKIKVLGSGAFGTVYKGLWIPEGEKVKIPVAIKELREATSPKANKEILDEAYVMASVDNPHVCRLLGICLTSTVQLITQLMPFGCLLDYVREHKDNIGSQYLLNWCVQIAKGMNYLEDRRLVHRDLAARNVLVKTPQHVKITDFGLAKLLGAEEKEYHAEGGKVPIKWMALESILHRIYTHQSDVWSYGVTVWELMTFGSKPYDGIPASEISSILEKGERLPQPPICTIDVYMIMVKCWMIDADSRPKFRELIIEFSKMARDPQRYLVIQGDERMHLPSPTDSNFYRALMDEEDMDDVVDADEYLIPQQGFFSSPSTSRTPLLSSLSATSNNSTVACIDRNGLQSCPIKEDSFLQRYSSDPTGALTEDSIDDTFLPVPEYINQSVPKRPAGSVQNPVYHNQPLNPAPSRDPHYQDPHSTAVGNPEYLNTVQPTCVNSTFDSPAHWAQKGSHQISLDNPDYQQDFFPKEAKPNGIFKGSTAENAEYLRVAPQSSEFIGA", "assay": "Inhibition of EGFR (unknown origin) using poly (Glu, Tyr)4:1 as substrate in presence of ATP measured after 30 mins by HTRF assay", "summary_of_the_method": "as §2"}, "[8]": {"molecular_target": "T1, Receptor-type tyrosine-protein kinase FLT3 (Homo sapiens, UniProt P36888)", "T1 sequence (P36888 whole entry)": "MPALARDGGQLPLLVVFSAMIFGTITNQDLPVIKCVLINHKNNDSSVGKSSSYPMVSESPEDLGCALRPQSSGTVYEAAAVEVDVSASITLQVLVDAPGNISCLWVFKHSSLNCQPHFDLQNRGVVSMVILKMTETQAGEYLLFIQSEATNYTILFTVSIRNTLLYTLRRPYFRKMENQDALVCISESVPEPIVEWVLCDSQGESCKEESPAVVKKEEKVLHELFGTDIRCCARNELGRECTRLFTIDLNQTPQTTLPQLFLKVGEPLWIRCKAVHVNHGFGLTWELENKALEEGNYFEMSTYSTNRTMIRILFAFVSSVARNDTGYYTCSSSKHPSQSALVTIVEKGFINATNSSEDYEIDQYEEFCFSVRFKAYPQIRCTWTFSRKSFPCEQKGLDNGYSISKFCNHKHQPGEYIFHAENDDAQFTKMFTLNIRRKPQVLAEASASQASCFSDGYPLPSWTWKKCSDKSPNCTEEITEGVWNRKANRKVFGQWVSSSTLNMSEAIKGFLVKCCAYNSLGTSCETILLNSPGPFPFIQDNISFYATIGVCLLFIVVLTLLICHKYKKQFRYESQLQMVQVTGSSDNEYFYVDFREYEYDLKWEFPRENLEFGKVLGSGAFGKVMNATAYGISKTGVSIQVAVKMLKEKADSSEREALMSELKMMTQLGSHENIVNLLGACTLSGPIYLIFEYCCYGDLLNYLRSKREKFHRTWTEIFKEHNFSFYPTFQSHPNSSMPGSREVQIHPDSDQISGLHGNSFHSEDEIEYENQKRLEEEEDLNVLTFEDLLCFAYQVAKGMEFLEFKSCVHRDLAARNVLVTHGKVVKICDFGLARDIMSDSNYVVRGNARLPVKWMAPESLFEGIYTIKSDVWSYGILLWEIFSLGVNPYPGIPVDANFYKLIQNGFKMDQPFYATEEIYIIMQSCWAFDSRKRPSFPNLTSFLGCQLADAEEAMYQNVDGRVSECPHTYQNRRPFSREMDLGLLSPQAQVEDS", "assay": "Inhibition of FLT-3 (unknown origin) using poly (Glu, Tyr)4:1 as substrate in presence of ATP measured after 30 mins by HTRF assay"}},
  "note": "pIC50: −log10 of the molar value.",
  "data": [
    {"compound": "COCC/C(=N\\S(=O)(=O)Cc1ccc(Cl)cc1)Nc1ccc(Oc2ccnc3cc(OCCCN4CCOCC4)c(OC)cc23)c(F)c1", "values": [
      {"measurement": "Activity", "setting": "A549", "value": 15.69, "unit": "%"},
      {"measurement": "Activity", "setting": "[1]", "value": "Non-Toxic"},
      {"measurement": "Activity", "setting": "[2]", "value": "Non-Toxic"},
      {"measurement": "Activity", "setting": "[3]", "value": "Non-Toxic"},
      {"measurement": "selectivity ratio", "setting": "[4]", "value": 4.2},
      {"measurement": "AUC", "setting": "[5]", "value": 2.3, "unit": "µg/h/mL"},
      {"measurement": "pIC50", "setting": "[6]", "value": 8.37},
      {"measurement": "pIC50", "setting": "[7]", "value": "< 5.00"},
      {"measurement": "pIC50", "setting": "[8]", "value": 8.14}
    ]}
  ]
}
